# Reference: paper PMC11539005 (RSC Advances, 2024)
# Several values for one entry are separate records, joined by “and”; a condition that tells them apart may be missing. Equal entries are not always repeated.
# Key:
# HepG2 = test: MTT anti-proliferative assay on HepG2; type: cell-based; details: Homo sapiens, HepG2, read-out: HepG2 (IC50)
# Outline: (§1)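 Human MCF-7 and HepG2 cancer cell lines exposed to test compounds. Anti-proliferative IC50 given in μM. Each reported value is the mean of IC50 values from three separate experiments.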
# MCF-7 = test: MTT anti-proliferative assay on MCF-7; type: cell-based; details: Homo sapiens, MCF7, read-out: MCF-7 (IC50)
# Outline: as §1
# CDK8 = CDK8 (Homo sapiens, UniProt P49336); test: Kinase profiling test, CDK8; type: biochemical; details: CDK8 IC50 (mean ± SD)
# Chain of CDK8 (P49336 whole entry): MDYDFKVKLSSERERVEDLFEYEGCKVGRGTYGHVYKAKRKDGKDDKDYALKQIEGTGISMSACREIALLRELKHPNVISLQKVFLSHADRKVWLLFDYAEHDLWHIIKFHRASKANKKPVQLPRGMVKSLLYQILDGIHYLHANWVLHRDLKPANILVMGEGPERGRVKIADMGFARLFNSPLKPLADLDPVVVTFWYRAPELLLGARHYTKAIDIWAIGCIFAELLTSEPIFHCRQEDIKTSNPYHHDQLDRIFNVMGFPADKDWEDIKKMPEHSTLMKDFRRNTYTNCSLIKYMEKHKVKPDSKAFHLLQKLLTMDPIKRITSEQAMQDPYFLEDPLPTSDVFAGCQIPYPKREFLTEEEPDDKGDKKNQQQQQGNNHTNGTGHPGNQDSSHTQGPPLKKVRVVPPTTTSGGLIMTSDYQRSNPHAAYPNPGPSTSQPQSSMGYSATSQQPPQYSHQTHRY
# Chain of CDK8 (P24863 whole entry partner): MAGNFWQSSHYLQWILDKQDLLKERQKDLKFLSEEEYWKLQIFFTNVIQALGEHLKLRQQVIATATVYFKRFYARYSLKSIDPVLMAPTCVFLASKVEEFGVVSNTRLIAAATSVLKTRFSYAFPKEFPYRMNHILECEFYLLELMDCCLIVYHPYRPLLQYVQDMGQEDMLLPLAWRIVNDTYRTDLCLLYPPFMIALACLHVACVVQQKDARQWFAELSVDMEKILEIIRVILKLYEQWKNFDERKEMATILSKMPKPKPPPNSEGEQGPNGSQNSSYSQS
# VEGFR-2 = VEGFR-2 (Homo sapiens, UniProt P35968); test: biochemical
# Chain of VEGFR-2 (P35968 20-1356): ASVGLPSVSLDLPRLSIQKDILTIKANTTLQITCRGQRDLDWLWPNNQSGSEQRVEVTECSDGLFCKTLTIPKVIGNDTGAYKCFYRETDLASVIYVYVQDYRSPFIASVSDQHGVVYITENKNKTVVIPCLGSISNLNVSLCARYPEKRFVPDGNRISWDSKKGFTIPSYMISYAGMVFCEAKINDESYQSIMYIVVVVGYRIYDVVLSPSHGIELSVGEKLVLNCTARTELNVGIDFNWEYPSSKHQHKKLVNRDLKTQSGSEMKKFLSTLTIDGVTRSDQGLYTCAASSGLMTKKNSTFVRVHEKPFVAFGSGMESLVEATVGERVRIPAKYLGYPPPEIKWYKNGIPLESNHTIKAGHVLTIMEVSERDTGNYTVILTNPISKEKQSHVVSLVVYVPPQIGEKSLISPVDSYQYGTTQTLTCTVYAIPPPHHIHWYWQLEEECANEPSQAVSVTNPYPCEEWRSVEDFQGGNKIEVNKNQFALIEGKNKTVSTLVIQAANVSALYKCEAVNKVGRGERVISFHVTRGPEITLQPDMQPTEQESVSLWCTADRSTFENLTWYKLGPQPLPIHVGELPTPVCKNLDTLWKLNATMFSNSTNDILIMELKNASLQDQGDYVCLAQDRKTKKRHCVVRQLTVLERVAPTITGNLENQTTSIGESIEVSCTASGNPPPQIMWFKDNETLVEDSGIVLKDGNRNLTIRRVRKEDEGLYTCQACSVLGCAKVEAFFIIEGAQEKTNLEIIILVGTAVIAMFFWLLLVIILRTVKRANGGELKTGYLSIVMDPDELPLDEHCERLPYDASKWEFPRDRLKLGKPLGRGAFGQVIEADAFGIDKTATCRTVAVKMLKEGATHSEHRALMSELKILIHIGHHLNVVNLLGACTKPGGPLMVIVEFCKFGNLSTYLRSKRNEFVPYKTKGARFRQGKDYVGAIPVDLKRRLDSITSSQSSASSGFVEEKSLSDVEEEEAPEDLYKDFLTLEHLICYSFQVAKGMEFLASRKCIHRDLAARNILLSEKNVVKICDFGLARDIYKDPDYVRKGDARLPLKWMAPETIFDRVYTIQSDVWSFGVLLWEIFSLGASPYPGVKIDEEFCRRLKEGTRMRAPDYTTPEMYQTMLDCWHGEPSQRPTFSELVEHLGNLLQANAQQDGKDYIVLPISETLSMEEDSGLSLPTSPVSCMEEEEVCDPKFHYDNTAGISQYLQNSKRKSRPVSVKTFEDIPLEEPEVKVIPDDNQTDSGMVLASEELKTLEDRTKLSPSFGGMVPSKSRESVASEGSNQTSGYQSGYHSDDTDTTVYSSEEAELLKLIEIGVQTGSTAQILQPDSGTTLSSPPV
# MCF-7 cells [1] = test: Cell cycle analysis by flow cytometry; type: cell-based; details: MCF-7, 0.06 µM, 72 h
# caspase-9 = test: RT-PCR caspase-9 expression in MCF-7 cells; type: cell-based; details: MCF-7, 0.06 µM; control 1
# WI-38 = test: Safety assay: cytotoxicity against normal human lung cells; type: cell-based
# Outline: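 Normal human lung WI-38 cells exposed to test compound for in vitro cytotoxicity. IC50 in μM is the mean of IC50 values from three separate experiments. Selectivity index = IC50 in WI-38 / IC50 in MCF-7 or HepG2 cancer cells.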
# MCF-7 cells [2] = test: Apoptosis assay; type: cell-based; details: MCF-7, 0.06 µM, 72 h
# PIK3α = PIK3α (Homo sapiens, UniProt P42336); test: Kinase profiling test, PIK3α; type: biochemical
# BRAF = BRAF (Homo sapiens, UniProt P15056); test: Kinase profiling test, BRAF; type: biochemical
# Chain of BRAF (P15056 whole entry): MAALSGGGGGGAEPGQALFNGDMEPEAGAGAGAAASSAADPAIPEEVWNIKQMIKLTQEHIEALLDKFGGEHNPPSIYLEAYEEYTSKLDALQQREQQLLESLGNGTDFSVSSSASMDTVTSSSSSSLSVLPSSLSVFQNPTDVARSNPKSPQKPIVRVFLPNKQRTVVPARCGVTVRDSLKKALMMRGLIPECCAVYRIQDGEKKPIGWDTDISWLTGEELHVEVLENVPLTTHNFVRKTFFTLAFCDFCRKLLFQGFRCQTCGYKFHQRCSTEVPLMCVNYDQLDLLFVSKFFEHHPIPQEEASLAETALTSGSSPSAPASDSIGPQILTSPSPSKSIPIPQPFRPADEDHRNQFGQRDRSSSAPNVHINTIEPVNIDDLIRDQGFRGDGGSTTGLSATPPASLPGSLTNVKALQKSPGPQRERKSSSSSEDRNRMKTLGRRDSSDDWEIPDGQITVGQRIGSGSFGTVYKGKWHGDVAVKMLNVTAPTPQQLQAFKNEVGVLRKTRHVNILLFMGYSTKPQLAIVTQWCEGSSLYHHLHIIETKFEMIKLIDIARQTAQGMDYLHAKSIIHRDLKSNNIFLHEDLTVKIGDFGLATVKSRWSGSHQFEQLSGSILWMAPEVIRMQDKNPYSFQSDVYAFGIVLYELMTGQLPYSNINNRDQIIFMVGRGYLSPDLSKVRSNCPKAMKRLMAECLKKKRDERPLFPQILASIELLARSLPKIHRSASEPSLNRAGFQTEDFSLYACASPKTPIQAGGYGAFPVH
# EGFR = EGFR (Homo sapiens, UniProt P00533); test: Kinase profiling test, EGFR; type: biochemical
# Chain of EGFR (P00533 25-1210): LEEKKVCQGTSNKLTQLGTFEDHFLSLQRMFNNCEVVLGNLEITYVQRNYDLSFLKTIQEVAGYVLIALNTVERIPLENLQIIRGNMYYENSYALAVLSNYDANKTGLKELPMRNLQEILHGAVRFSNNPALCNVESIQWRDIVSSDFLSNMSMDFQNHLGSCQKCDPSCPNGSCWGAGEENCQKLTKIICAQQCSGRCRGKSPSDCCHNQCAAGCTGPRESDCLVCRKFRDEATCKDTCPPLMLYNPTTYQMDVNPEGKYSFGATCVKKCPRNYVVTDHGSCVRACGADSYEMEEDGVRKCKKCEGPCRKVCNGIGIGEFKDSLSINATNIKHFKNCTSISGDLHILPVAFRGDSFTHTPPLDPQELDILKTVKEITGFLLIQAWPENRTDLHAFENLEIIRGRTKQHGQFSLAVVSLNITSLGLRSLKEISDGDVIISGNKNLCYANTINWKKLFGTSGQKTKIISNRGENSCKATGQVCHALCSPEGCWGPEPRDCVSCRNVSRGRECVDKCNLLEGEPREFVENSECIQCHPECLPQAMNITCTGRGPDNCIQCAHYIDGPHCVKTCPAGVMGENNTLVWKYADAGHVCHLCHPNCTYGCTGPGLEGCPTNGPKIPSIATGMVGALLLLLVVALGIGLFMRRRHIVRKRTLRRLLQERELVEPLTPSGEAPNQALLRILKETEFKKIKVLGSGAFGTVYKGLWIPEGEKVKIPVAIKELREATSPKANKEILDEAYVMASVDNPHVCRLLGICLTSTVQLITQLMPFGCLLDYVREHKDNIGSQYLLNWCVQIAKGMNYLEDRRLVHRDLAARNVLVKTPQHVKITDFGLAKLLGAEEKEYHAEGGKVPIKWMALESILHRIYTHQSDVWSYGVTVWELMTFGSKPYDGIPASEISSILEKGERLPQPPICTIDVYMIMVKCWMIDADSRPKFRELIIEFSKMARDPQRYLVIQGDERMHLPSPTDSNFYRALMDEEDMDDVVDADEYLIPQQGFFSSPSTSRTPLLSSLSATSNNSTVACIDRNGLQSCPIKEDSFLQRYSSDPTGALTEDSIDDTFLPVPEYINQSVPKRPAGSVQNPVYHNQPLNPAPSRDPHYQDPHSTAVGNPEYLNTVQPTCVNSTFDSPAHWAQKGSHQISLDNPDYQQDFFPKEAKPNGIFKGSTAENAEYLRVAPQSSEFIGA
# caspase-8 = test: RT-PCR caspase-8 expression in MCF-7 cells; type: cell-based; details: MCF-7, 0.06 µM; control 1
compound,measurement,setting,value
"CC(=O)Nc1ccc(/C(C)=N/N=c2\sc(C(C)=O)nn2-c2ccc(C)cc2)cc1 [Compound 16, N-(4-((E)-1-(((Z)-5-Acetyl-3-(p-tolyl)-1,3,4-thiadiazol-2(3H)-ylidene)hydrazono)ethyl)phenyl) acetamide]",IC50,HepG2,9.92 ± 0.22 µM
same,IC50,MCF-7,1.25 ± 0.02 µM
"CC(=O)c1nn(-c2ccccc2Cl)/c(=N/N=C(\C)c2ccc(NC(=O)c3ccccc3)cc2)s1 [Compound 20a, N-(4-((E)-1-(((Z)-5-Acetyl-3-(2-chlorophenyl)-1,3,4-thiadiazol-2(3H)-ylidene)hydrazono)ethyl)phenyl)benzamide]",IC50,HepG2,0.13 ± 0.01 µM
same,IC50,MCF-7,0.06 ± 0.01 µM
"CC(=O)c1nn(-c2ccc(C)cc2)/c(=N/N=C(\C)c2ccc(NC(=O)c3ccccc3)cc2)s1 [Compound 20b, N-(4-((E)-1-(((Z)-5-Acetyl-3-(p-tolyl)-1,3,4-thiadiazol-2(3H)-ylidene)hydrazono)ethyl)phenyl) benzamide]",IC50,CDK8,0.266 ± 0.058 µM
same,IC50,"VEGFR-2; VEGFR-2 IC50, mean of three experiments",0.0511 µM and 0.051 µM
same,IC50,VEGFR-2; VEGFR-2 inhibition,0.024 µM
same,IC50,HepG2,0.14 ± 0.01 µM
same,Cell cycle distribution % G2/M,MCF-7 cells [1]; control 13.72,11.99%
same,Cell cycle distribution % S,MCF-7 cells [1]; control 23.91,18.76%
same,Cell cycle distribution % G0-G1,MCF-7 cells [1]; control 62.37,69.25%
same,Caspase-9 RT-PCR (fold change),caspase-9,5.44 fold change and 5.4353 fold change
same,IC50,"WI-38; Homo sapiens, WI-38, read-out: WI-38 IC50",0.19 ± 0.01 µM
same,Selectivity index HepG2,WI-38; SI = IC50 in normal cells (WI-38)/IC50 in HepG2,1.4
same,Selectivity index MCF-7,WI-38; SI = IC50 in normal cells (WI-38)/IC50 in MCF-7,3.8
same,Late apoptosis,MCF-7 cells [2]; control 0.24,15.99%
same,Early apoptosis,MCF-7 cells [2]; control 0.61,18.48%
same,Necrosis,MCF-7 cells [2]; control 1.43,4.14%
same,Total apoptosis,MCF-7 cells [2]; untreated 0.85,34.47%
same,IC50,PIK3α,2.14 ± 0.095 µM
same,IC50,BRAF,5.84 ± 0.25 µM
same,IC50,MCF-7,0.05 ± 0.01 µM
same,IC50,EGFR,1.43 ± 0.085 µM
same,Caspase-8 RT-PCR (fold change),caspase-8,3.42 fold change and 3.4176 fold change
"CCOC(=O)c1nn(-c2cccc(Cl)c2)/c(=N/N=C(\C)c2ccc(NC(=O)c3ccccc3)cc2)s1 [Compound 21a, Ethyl (Z)-5-(((E)-1-(4-benzamidophenyl)ethylidene)hydrazono)-4-(3-chlorophenyl)-4,5-dihydro-1,3,4-thiadiazole-2-carboxylate]",IC50,HepG2,0.15 ± 0.01 µM
same,IC50,MCF-7,0.19 ± 0.01 µM
"CCOC(=O)c1nn(-c2cccc(Cl)c2)/c(=N/N=C(\C)c2ccc(NC(=O)c3ccc(Cl)cc3)cc2)s1 [Compound 21b, Ethyl (Z)-5-(((E)-1-(4-(4-Chlorobenzamido)phenyl)ethylidene)hydrazono)-4-(3-chlorophenyl)-4,5-dihydro-1,3,4-thiadiazole-2-carboxylate]",IC50,HepG2,0.13 ± 0.01 µM
same,IC50,MCF-7,0.14 ± 0.01 µM
"CNC(=O)c1cc(Oc2ccc(NC(=O)Nc3ccc(Cl)c(C(F)(F)F)c3)cc2)ccn1 [Sorafenib, reference compound]",IC50,HepG2,0.13 ± 0.03 µM
same,IC50,MCF-7,0.14 ± 0.03 µM
